Data reported in ChEMBL document CHEMBL5724801, “EUbOPEN Chemogenomics Library - Multiplex” (2024).
Values joined by “and” are separate entries in the source; they are usually repeats but may differ in a detail not shown here. Equal values may be shown once.

System: Fibroblast
Experiment: Multiplex assay against human fibroblast
Format: toxicity, cell-based
Summary of the method: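 With compound added, live cells were imaged on a CQ1 microscope at 37°C and 5% CO2; staining with Hoechst33342, BioTracker Green Microtubule Cytoskeleton Dye, MitoTracker Red and Annexin V Alexa Fluor 680 had been done at seeding. The CellPathfinder machine-learning gating scheme split cells into Hoechst high-intensity objects or normal cells, normal cells into healthy, pyknosed or fragmented nuclei, and pyknosed cells into mitotic or apoptotic. The tubulin, mitochondrial-mass and membrane-permeability phenotypes are per cents of healthy-nucleus cells.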

[1] = 12 h, 1 µM, compound concentration 1 uM
[2] = 12 h, 10 µM, compound concentration 10 uM
[3] = 24 h, 1 µM, compound concentration 1 uM
[4] = 24 h, 10 µM, compound concentration 10 uM
[5] = 48 h, 1 µM, compound concentration 1 uM
[6] = 48 h, 10 µM, compound concentration 10 uM

Structure (SMILES): Cc1c(C(=O)NCCCN(C)C)sc2ncnc(Nc3ccc(F)cc3OC(C)CF)c12 (centres undefined)
- Population Fragmented Nuclei (%) [1]: 17.37% and 8.18%
- Population Healthy Nuclei (%) [1]: 51.64% and 79.93%
- Population Hoechst High Intensity Objects (%) [1]: 0%
- Population Membrane Permeable-Phenotype (%) [1]: 0.91% and 2.79%
- Population Mitochondria Different-Phenotype (%) [1]: 15.45% and 13.95%
- Population Mitotic Cells (%) [1]: 92.42% and 75%
- Population Normal (%) [1]: 100%
- Population Pyknosed Nuclei (%) [1]: 30.99% and 11.9%
- Population Tubulin-Different-Phenotype (%) [1]: 30.91% and 38.14%
- Total Cell Count [1]: 213 and 269
- Population Apoptotic (%) [2]: 19.3% and 27.27%
- Population Fragmented Nuclei (%) [2]: 12.69% and 4.88%
- Population Healthy Nuclei (%) [2]: 43.46% and 60.98%
- Population Hoechst High Intensity Objects (%) [2]: 0%
- Population Membrane Permeable-Phenotype (%) [2]: 10.62% and 8%
- Population Mitochondria Different-Phenotype (%) [2]: 35.4% and 21.45%
- Population Mitotic Cells (%) [2]: 80.7% and 72.73%
- Population Normal (%) [2]: 100%
- Population Pyknosed Nuclei (%) [2]: 43.85% and 34.15%
- Population Tubulin-Different-Phenotype (%) [2]: 46.9% and 77.82%
- Total Cell Count [2]: 260 and 451
- Population Fragmented Nuclei (%) [3]: 16.28% and 8.79%
- Population Healthy Nuclei (%) [3]: 68.99% and 76.87%
- Population Hoechst High Intensity Objects (%) [3]: 0%
- Population Membrane Permeable-Phenotype (%) [3]: 2.25% and 3.81%
- Population Mitochondria Different-Phenotype (%) [3]: 5.06% and 8.05%
- Population Mitotic Cells (%) [3]: 94.74% and 72.73%
- Population Normal (%) [3]: 100%
- Population Pyknosed Nuclei (%) [3]: 14.73% and 14.33%
- Population Tubulin-Different-Phenotype (%) [3]: 28.09% and 38.14%
- Total Cell Count [3]: 258 and 307
- Population Apoptotic (%) [4]: 33.11% and 50.51%
- Population Fragmented Nuclei (%) [4]: 9.29% and 4.55%
- Population Healthy Nuclei (%) [4]: 35.69% and 45.45%
- Population Hoechst High Intensity Objects (%) [4]: 0%
- Population Membrane Permeable-Phenotype (%) [4]: 13.54% and 11.11%
- Population Mitochondria Different-Phenotype (%) [4]: 40.62% and 36.11%
- Population Mitotic Cells (%) [4]: 66.89% and 49.49%
- Population Normal (%) [4]: 100%
- Population Pyknosed Nuclei (%) [4]: 55.02% and 50%
- Population Tubulin-Different-Phenotype (%) [4]: 75% and 87.78%
- Total Cell Count [4]: 269 and 396
- Population Apoptotic (%) [5]: 28.57% and 61.54%
- Population Fragmented Nuclei (%) [5]: 15.91% and 10.44%
- Population Healthy Nuclei (%) [5]: 79.55% and 85.44%
- Population Hoechst High Intensity Objects (%) [5]: 0%
- Population Membrane Permeable-Phenotype (%) [5]: 0% and 7.04%
- Population Mitochondria Different-Phenotype (%) [5]: 6.94% and 2.59%
- Population Mitotic Cells (%) [5]: 71.43% and 38.46%
- Population Normal (%) [5]: 100%
- Population Pyknosed Nuclei (%) [5]: 4.55% and 4.11%
- Population Tubulin-Different-Phenotype (%) [5]: 15.92% and 33.7%
- Total Cell Count [5]: 308 and 316
- Population Apoptotic (%) [6]: 51.69% and 82.89%
- Population Fragmented Nuclei (%) [6]: 13.56% and 8.54%
- Population Healthy Nuclei (%) [6]: 48.73% and 29.67%
- Population Hoechst High Intensity Objects (%) [6]: 0%
- Population Membrane Permeable-Phenotype (%) [6]: 14.78% and 17.81%
- Population Mitochondria Different-Phenotype (%) [6]: 50.43% and 54.79%
- Population Mitotic Cells (%) [6]: 48.31% and 17.11%
- Population Normal (%) [6]: 100%
- Population Pyknosed Nuclei (%) [6]: 37.71% and 61.79%
- Population Tubulin-Different-Phenotype (%) [6]: 76.52% and 83.56%
- Total Cell Count [6]: 236 and 246

Structure (SMILES): CC(C)(C)c1cc(NC(=O)Nc2ccc(-c3cn4c(n3)sc3cc(OCCN5CCOCC5)ccc34)cc2)no1 [QUIZARTINIB]
- Population Apoptotic (%) [1]: 42% and 41%
- Population Fragmented Nuclei (%) [1]: 16% and 24%
- Population Healthy Nuclei (%) [1]: 65% and 52%
- Population Hoechst High Intensity Objects (%) [1]: 2%
- Population Membrane Permeable-Phenotype (%) [1]: 0% and 1%
- Population Mitochondria Different-Phenotype (%) [1]: 7% and 5%
- Population Mitotic Cells (%) [1]: 57% and 58%
- Population Normal (%) [1]: 97%
- Population Pyknosed Nuclei (%) [1]: 17% and 23%
- Population Tubulin-Different-Phenotype (%) [1]: 31% and 41%
- Total Cell Count [1]: 150 and 137
- Population Apoptotic (%) [2]: 43% and 48%
- Population Fragmented Nuclei (%) [2]: 34% and 35%
- Population Healthy Nuclei (%) [2]: 56% and 45%
- Population Hoechst High Intensity Objects (%) [2]: 3% and 5%
- Population Membrane Permeable-Phenotype (%) [2]: 0% and 5%
- Population Mitochondria Different-Phenotype (%) [2]: 10% and 5%
- Population Mitotic Cells (%) [2]: 56% and 51%
- Population Normal (%) [2]: 96% and 94%
- Population Pyknosed Nuclei (%) [2]: 8% and 18%
- Population Tubulin-Different-Phenotype (%) [2]: 75% and 70%
- Total Cell Count [2]: 190 and 162
- Population Apoptotic (%) [3]: 58% and 42%
- Population Fragmented Nuclei (%) [3]: 14% and 25%
- Population Healthy Nuclei (%) [3]: 72% and 61%
- Population Hoechst High Intensity Objects (%) [3]: 1% and 3%
- Population Membrane Permeable-Phenotype (%) [3]: 0% and 2%
- Population Mitochondria Different-Phenotype (%) [3]: 6%
- Population Mitotic Cells (%) [3]: 41% and 57%
- Population Normal (%) [3]: 98% and 96%
- Population Pyknosed Nuclei (%) [3]: 12% and 13%
- Population Tubulin-Different-Phenotype (%) [3]: 32% and 44%
- Total Cell Count [3]: 137 and 152
- Population Apoptotic (%) [4]: 75% and 39%
- Population Fragmented Nuclei (%) [4]: 33% and 40%
- Population Healthy Nuclei (%) [4]: 57% and 46%
- Population Hoechst High Intensity Objects (%) [4]: 1% and 4%
- Population Membrane Permeable-Phenotype (%) [4]: 0% and 1%
- Population Mitochondria Different-Phenotype (%) [4]: 21% and 10%
- Population Mitotic Cells (%) [4]: 25% and 60%
- Population Normal (%) [4]: 98% and 95%
- Population Pyknosed Nuclei (%) [4]: 8% and 13%
- Population Tubulin-Different-Phenotype (%) [4]: 71% and 70%
- Total Cell Count [4]: 190 and 179
- Population Apoptotic (%) [5]: 75% and 42%
- Population Fragmented Nuclei (%) [5]: 19% and 30%
- Population Healthy Nuclei (%) [5]: 71% and 60%
- Population Hoechst High Intensity Objects (%) [5]: 8% and 3%
- Population Membrane Permeable-Phenotype (%) [5]: 0% and 1%
- Population Mitochondria Different-Phenotype (%) [5]: 5% and 8%
- Population Mitotic Cells (%) [5]: 25% and 57%
- Population Normal (%) [5]: 91% and 96%
- Population Pyknosed Nuclei (%) [5]: 9%
- Population Tubulin-Different-Phenotype (%) [5]: 38% and 34%
- Total Cell Count [5]: 145 and 158
- Population Apoptotic (%) [6]: 79% and 60%
- Population Fragmented Nuclei (%) [6]: 30% and 44%
- Population Healthy Nuclei (%) [6]: 56% and 50%
- Population Hoechst High Intensity Objects (%) [6]: 7% and 3%
- Population Membrane Permeable-Phenotype (%) [6]: 0% and 2%
- Population Mitotic Cells (%) [6]: 20% and 40%
- Population Normal (%) [6]: 92% and 96%
- Population Pyknosed Nuclei (%) [6]: 13% and 5%
- Population Tubulin-Different-Phenotype (%) [6]: 74% and 59%
- Total Cell Count [6]: 195
